Reference: paper PMC2266610 (The Journal of General Physiology, 2005)
Entries after “also recorded” stand apart in the source; their conditions may differ.

Target: T1, homomeric (CNGA1) rod CNG channel (Bos taurus, UniProt Q00194)
T1 sequence (Q00194 1-690): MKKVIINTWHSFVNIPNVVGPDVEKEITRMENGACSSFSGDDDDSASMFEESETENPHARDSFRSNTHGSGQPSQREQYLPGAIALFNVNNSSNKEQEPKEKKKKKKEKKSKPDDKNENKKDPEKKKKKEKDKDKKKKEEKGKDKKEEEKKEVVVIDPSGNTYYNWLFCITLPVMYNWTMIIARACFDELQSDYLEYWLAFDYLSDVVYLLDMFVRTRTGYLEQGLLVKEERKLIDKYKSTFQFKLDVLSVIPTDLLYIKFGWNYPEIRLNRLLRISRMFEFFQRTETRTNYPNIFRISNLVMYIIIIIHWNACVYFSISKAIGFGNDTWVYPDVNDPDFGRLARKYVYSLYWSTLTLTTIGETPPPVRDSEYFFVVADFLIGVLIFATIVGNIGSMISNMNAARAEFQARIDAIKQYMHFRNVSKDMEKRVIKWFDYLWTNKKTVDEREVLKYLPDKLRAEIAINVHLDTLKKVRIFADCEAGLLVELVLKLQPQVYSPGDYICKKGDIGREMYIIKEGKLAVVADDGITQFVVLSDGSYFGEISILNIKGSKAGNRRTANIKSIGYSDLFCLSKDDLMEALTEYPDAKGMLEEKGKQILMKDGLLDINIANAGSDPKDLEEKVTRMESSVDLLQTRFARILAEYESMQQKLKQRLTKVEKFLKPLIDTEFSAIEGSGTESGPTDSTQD
Type: biochemical, bovine
Settings: saturating (2 mM) cGMP; for Inhibitory potency: result in words
In short: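 CNGA1 cRNA was injected into Xenopus oocytes (16°C, 3–12 d). Inside-out patches at room temperature were held in low-divalent Na solution (pH 7.2), with 2 mM cGMP intracellular and niflumic acid extracellular. Retinoid from ethanol stocks was mixed into the bath under dim light after phosphatase-driven affinity shifts finished. Current at +100 mV was taken at ~1 h steady state, leak-subtracted, normalized to pre-drug current, and Hill-fitted.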

CC1=C(/C=C/C(C)=C/C=C/C(C)=C/C(=O)O)C(C)(C)CCC1 [RA, all-trans-retinoic acid]
Inhibition of current at 400 nM retinoid (400 nM, after 1 h, representative patch): did not inhibit; also recorded: no inhibition | Inhibitory potency: No inhibition

CC(=O)/C=C/C1=C(C)CCCC1(C)C [β-ionone]
Inhibition of current at 10 μM retinoid (10 μM, after 1 h): unable to inhibit; also recorded: no change in current | Inhibitory potency: No inhibition
